The target of assay [1] is Histone deacetylase (Homo sapiens) (UniProt Q13547+O15379+Q9UBN7+Q92769+Q9UQL6+Q8WUI4+Q9BY41+Q96DB2+P56524+Q9UKV0+Q969S8). Kind of assay: Inhibition of HDAC in human NCI-H661 cells assessed as induction of histone H4 acetylation at 3 uM after 6 hrs by Western blot analysis. The assay is classed as cell-based. Put shortly:
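NCI-H661 cells exposed to compound for 6 h, then lysed and probed by Western blot for acetylated histone H4, with tubulin acetylation blotted alongside. Blots shown are representative of three independent experiments.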
A general note: Immunoblotting shows a protein as a band on a membrane.

Assay [2] has as its system NCI-H661. Kind of assay: Antiproliferative activity against human NCI-H661 cells after 48 hrs by XTT assay. The assay is classed as functional, cell-based. Conditions: NCI-H661, 48 h. (Tetrazolium dyes change colour on reduction, which living cells bring about.)
Assay [3] concerns NCI-H661. The experiment in a line: Increase in E-cadherin mRNA expression in human NCI-H661 cells at 300 nM by qRT-PCR relative to control. The assay is classed as functional. For orientation: Real-time PCR tracks product formation cycle by cycle.
For assay [4], the system named is NCI-H661. The experiment in a line: Increase in semaphoring 3F mRNA expression in human NCI-H661 cells at 300 nM by qRT-PCR relative to control. The assay is classed as functional.

The term IC50 denotes the midpoint of a concentration-inhibition curve. A higher IC50 goes with weaker potency.

Each structure is given as a SMILES string. Active and inactive are the calls of the source. No cut-off for these calls is given here.

As for `CC(/C=C/C(=O)NO)=C\C1(C)Oc2ccccc2C1=O` (centres undefined), the outcome in assay [1] was Active.
As to `CC(/C=C/C(=O)NO)=C\[C@@H](C)C(=O)c1ccc(N(C)C)cc1` [TRICHOSTATIN], the concentration for half-maximal inhibition (IC50) in the assay on NCI-H661 [2] is 100 nM. Besides, the figures for the “fold change (FC)” value in the assay on NCI-H661 [3] and with NCI-H661 [4] were 50 and 4, respectively.

The values are drawn from ChEMBL document CHEMBL1138493, “Synthesis and modeling of new benzofuranone histone deacetylase inhibitors that stimulate tumor suppressor gene expression” (J Med Chem, 2009).
